Measurements taken from the RNAGym collection of RNA variant scans (doi:10.1126/science.aae0568).
Fewer inactive variants are shown than the library holds.

B1: tRNA (parent)
chain: GUUCCGUUGGCGUAAUGGUAACGCGUCUCCCUCCUAAGGAGAAGACUGCGGGUUCGAGUCCCGUACGGAACG

Variants of: B1
Experiment: yeast fitness relative to wild type (ratio to wild type); higher = fitter; tRNA-Arg(CCU), competitive growth, 37 C, YPD
In short: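 For this measurement, the tRNA-Arg(CCU) gene was varied by chemical synthesis at a 3% per-site mutation rate across 69 sites, and each variant was placed at the native genomic locus in Saccharomyces cerevisiae. The pooled strains went through a 24-hour competition in YPD at 37°C in six parallel replicates, with amplicons from start and end populations read by 100-nucleotide paired-end sequencing. Darwinian fitness relative to wild type followed from the change in each genotype's frequency. Genotypes needed ≥ 100 starting reads, and estimates < 0.5 were set to 0.5.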

Row | Variant | yeast fitness
1 | U13C U16G C27G C49A C60A | ≤ 0.5
2 | A21C U32G | 0.617
3 | G9C U19C C24U C27A | ≤ 0.5
4 | G39A C66U A70G | 0.601
5 | C31G U64A A69C | ≤ 0.5
6 | C22U C27U A57G | 0.53
7 | C22A A36U G68C | ≤ 0.5
8 | C11G G12C C60A C61A | ≤ 0.5
9 | C5U A45C C62U | 0.768
10 | C5U A45C C62A | 0.701
11 | A20C G56A A70G | 0.611
12 | A15G U16A G38C C62G G68A | ≤ 0.5
13 | U19C C60A G68C | ≤ 0.5
14 | A43U U64G G67A | ≤ 0.5
15 | C22U G38A C55U G68C | ≤ 0.5
16 | C24G C60U G68A | 0.789
17 | C4A G44A C49U U54G C66U A70C | 0.503
18 | A21C C29U C31G | ≤ 0.5
19 | U8C C46A C62U | 0.774
20 | A37U A43C U53A U54C | ≤ 0.5
21 | C5A C24U C46A | 0.519

Row | Variant | yeast fitness
22 | A14G G25A C46G A57C | ≤ 0.5
23 | G56C A57G G68U | ≤ 0.5
24 | C60U A65G | 0.86
25 | U7C U26C A36G A42G G48C A65C | ≤ 0.5
26 | G48A C55U C60G | 0.727
27 | G6C A14C | 0.596
28 | A37G U64A | 0.61
29 | A21G G23A C27G A37U G44A C49U | 0.564
30 | C5G G18C C60G | ≤ 0.5
31 | U26C C46G C62G U64C G67U | ≤ 0.5
32 | A15C U16G A21C C24A U32A A45C | ≤ 0.5
33 | G17A U19A C30G | 0.66
34 | U26A A43C A45U C55U A65C | ≤ 0.5
35 | C11U A37U | 0.808
36 | A15C C27U A40G G52A A57U | 0.692
37 | A14G C31G C33U G38C G58C G67U | ≤ 0.5
38 | G10A A20C G38A G41A C49U A65U | ≤ 0.5
39 | U19C C34G G68A | ≤ 0.5
40 | G9C A36U A40U G44A G63A A69C | ≤ 0.5
41 | U35C C55A A69U | ≤ 0.5
42 | A57C A70U | 0.679

Row | Variant | yeast fitness
43 | U3A A14C A20C U28A C29G U32C G39A A57C | ≤ 0.5
44 | C11G U47A G67A | 0.548
45 | U2G C4U G6C C31G | ≤ 0.5
46 | U3A C4A U16G G58C | ≤ 0.5
47 | U26G C31G U32A | 0.691
48 | C4G C22U C55G | ≤ 0.5
49 | U16C C27U U64G | 0.536
50 | U2A C60A | 0.645
51 | C5G A21G C30U A40U | ≤ 0.5
52 | U32A G58A | 0.781
53 | C11U C49G A57C G67U | ≤ 0.5
54 | U16A C24G U35G | ≤ 0.5
55 | U16C C33G G51A C55A | ≤ 0.5
56 | A21G A70U | 1
57 | C4G A21C G23C A36U A57U C60G G68C | ≤ 0.5
58 | C5A A65U | 0.723
59 | U3A C4A U16A C30G U53C C66U A70G | ≤ 0.5
60 | U16A C30G | 0.567
61 | C22G C27G C29G C34A A43U A69C | ≤ 0.5
62 | U7A C34U C55G | ≤ 0.5
63 | A20U A40U C46G C62G C66U A70C | 0.573

Row | Variant | yeast fitness
64 | U26C C49U | 0.833
65 | U8C G63A | 0.864
66 | G10A A43U A69C | 0.887
67 | G17C C55U G67A G68C | ≤ 0.5
68 | G9C U54A | 0.658
69 | C29G A40U A65U | ≤ 0.5
70 | C5A C33U C62A | 0.542
71 | G38A C60A | 0.646
72 | A21U C30G A70U | 0.677
73 | C5G U19A C30G G39C U53C C55A | ≤ 0.5
74 | C11G C30U U35A U53G C62U | ≤ 0.5
75 | U7A C31G G63A | ≤ 0.5
76 | C5A U53A | 0.722
77 | C11A C34G A43G C46G | 0.708
78 | C11U C22U | 0.855
79 | C33U A42U | 0.729
80 | A21U A43U G63A | ≤ 0.5
81 | C5A U28C C30U A36C A42G | ≤ 0.5
82 | C22G A65U | 1.03
83 | C4A A15G G56C C60A | ≤ 0.5
84 | C5U A21G G25A A42U G58A | 0.744
